Values belong to the molecule of their own block, whether it stands above or below them. *1 amine or outer side, *2 acyl side, *3 side chain or, on linkers, in order; H or OH if unused. Where a SMILES comes first, the peptide text is derived from it. Bridges are numbered along the chain shown (N, C = ends). [ ]: non-standard residue; d: D form. The star is where a group is joined. Staurosporine = CO[C@@H]1[C@H](N(C)*)C[C@H]2O[C@]1(C)n1c3ccccc3c3c4c(c5c6ccccc6n2c5c31)C(=O)NC4; Suc = O=C(CCC(=O)[*:2])[*:1]; Dap = NC[C@H](N)C(=O)O; βAla = NCCC(=O)O
What was measured:
[1] = target: Proto-oncogene tyrosine-protein kinase Src (Homo sapiens) (UniProt P12931); experiment: Binding affinity to human SRC at 500 nM by cell-based competition binding assay relative to control in presence of DTT
[2] = target: T1, Aurora kinase A (Homo sapiens) (UniProt O14965); experiment: Binding affinity to human aurora kinase A at 500 nM by cell-based competition binding assay relative to control in presence of DTT
T1 sequence (whole entry): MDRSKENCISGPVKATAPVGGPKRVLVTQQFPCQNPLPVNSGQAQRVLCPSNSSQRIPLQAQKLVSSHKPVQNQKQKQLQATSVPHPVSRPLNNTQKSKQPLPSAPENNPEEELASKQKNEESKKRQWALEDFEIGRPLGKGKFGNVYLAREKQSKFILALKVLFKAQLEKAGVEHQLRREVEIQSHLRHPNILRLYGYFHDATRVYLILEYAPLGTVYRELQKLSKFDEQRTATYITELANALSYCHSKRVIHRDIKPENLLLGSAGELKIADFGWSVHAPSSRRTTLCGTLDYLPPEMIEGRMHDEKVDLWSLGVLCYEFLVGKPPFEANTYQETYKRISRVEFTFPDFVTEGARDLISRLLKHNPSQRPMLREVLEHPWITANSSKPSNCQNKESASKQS

[3] = target: MAP kinase-activated protein kinase 2 (Homo sapiens) (UniProt P49137); experiment: Binding affinity to human MAPKAPK2 at 500 nM by cell-based competition binding assay relative to control in presence of DTT
Summary of the method: (§1)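 Competition binding screen (Ambit) across a panel of 90 kinases, scoring test ligand displacement of each kinase's binding relative to control. The screen ran under reducing conditions with 7.5 mM DTT.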

[4] = target: Serine/threonine-protein kinase B-raf (Homo sapiens) (UniProt P15056); experiment: Binding affinity to human BRAF at 500 nM by cell-based competition binding assay relative to control in presence of DTT
Summary of the method: (§2)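 Kinase binding profiling ran on a commercial (Ambit) competitive binding screen against a panel of 90 kinases. The screen used reducing conditions with 7.5 mM DTT. To withstand the DTT, the bivalent ligand was tested as its amide isostere, with the disulfide replaced. A staurosporine derivative carrying a 3 β-alanine linker was run as the reference compound.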

[5] = target: Proto-oncogene tyrosine-protein kinase receptor Ret (Homo sapiens) (UniProt P07949); experiment: Binding affinity to human RET at 500 nM by cell-based competition binding assay relative to control in presence of DTT
[6] = target: Fibroblast growth factor receptor 2 (Homo sapiens) (UniProt P21802); experiment: Binding affinity to human FGFR2 at 500 nM by cell-based competition binding assay relative to control in presence of DTT
Summary of the method: (§3)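 Commercial (Ambit) competitive kinase-binding panel of 90 kinases measured the binding profile. Run under reducing conditions of 7.5 mM DTT. Binding is expressed relative to control.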

[7] = target: Platelet-derived growth factor receptor alpha (Homo sapiens) (UniProt P16234); experiment: Binding affinity to human PDGFRalpha at 500 nM by cell-based competition binding assay relative to control in presence of DTT
[8] = target: Cyclin-dependent kinase 3 (Homo sapiens) (UniProt Q00526); experiment: Binding affinity to human CDK3 at 500 nM by cell-based competition binding assay relative to control in presence of DTT; summary of the method: as §2
[9] = target: T2, TGF-beta receptor type-1 (Homo sapiens) (UniProt P36897); experiment: Binding affinity to human TGFBR1 at 200 nM by cell-based competition binding assay relative to control in presence of DTT
T2 sequence (whole entry): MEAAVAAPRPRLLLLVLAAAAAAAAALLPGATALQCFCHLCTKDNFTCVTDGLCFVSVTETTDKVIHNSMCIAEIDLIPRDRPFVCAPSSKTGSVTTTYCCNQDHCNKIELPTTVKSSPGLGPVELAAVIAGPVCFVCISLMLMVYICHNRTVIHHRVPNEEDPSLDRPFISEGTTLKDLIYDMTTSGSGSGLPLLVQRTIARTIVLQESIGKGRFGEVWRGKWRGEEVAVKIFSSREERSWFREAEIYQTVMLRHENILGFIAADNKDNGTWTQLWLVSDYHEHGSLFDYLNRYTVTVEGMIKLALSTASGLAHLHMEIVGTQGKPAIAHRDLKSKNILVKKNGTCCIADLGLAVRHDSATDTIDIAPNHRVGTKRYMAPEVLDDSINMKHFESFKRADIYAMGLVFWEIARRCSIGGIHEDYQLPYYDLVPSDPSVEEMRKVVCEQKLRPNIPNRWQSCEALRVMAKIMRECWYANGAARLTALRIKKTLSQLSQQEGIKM

[10] = target: Insulin-like growth factor 1 receptor (Homo sapiens) (UniProt P08069); experiment: Binding affinity to human IGF1R at 200 nM by cell-based competition binding assay relative to control in presence of DTT; summary of the method: as §1
[11] = target: Ribosomal protein S6 kinase alpha-3 (Homo sapiens) (UniProt P51812); experiment: Binding affinity to human RPS6KA3 kinase domain 1 at 200 nM by cell-based competition binding assay relative to control in presence of DTT
[12] = target: Serine/threonine-protein kinase pim-3 (Homo sapiens) (UniProt Q86V86); experiment: Binding affinity to human PIM3 at 200 nM by cell-based competition binding assay relative to control in presence of DTT
[13] = target: Fibroblast growth factor receptor 2 (Homo sapiens) (UniProt P21802); experiment: Binding affinity to human FGFR2 at 200 nM by cell-based competition binding assay relative to control in presence of DTT; summary of the method: as §3
[14] = target: MAP/microtubule affinity-regulating kinase 3 (Homo sapiens) (UniProt P27448); experiment: Binding affinity to human MARK3 at 50 nM by cell-based competition binding assay relative to control in presence of DTT; summary of the method: as §1
[15] = target: T1, Aurora kinase A (Homo sapiens); experiment: Binding affinity to human aurora kinase A at 50 nM by cell-based competition binding assay relative to control in presence of DTT
[16] = target: Mitogen-activated protein kinase 11 (Homo sapiens) (UniProt Q15759); experiment: Binding affinity to human p38beta at 50 nM by cell-based competition binding assay relative to control in presence of DTT
Mitogen-activated protein kinase 11 (Homo sapiens), sequence (Q15759 whole entry): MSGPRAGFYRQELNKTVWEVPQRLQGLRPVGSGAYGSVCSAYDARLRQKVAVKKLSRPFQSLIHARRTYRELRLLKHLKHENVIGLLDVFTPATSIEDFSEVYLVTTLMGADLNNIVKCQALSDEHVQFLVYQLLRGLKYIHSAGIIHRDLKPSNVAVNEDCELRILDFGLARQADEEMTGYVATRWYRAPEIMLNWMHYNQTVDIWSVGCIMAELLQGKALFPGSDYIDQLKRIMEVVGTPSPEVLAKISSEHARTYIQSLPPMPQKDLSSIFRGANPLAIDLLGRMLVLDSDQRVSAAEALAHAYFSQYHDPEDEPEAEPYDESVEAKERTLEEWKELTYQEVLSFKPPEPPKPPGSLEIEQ

Fibroblast growth factor receptor 2 (Homo sapiens), sequence (P21802 22-821 limits assumed): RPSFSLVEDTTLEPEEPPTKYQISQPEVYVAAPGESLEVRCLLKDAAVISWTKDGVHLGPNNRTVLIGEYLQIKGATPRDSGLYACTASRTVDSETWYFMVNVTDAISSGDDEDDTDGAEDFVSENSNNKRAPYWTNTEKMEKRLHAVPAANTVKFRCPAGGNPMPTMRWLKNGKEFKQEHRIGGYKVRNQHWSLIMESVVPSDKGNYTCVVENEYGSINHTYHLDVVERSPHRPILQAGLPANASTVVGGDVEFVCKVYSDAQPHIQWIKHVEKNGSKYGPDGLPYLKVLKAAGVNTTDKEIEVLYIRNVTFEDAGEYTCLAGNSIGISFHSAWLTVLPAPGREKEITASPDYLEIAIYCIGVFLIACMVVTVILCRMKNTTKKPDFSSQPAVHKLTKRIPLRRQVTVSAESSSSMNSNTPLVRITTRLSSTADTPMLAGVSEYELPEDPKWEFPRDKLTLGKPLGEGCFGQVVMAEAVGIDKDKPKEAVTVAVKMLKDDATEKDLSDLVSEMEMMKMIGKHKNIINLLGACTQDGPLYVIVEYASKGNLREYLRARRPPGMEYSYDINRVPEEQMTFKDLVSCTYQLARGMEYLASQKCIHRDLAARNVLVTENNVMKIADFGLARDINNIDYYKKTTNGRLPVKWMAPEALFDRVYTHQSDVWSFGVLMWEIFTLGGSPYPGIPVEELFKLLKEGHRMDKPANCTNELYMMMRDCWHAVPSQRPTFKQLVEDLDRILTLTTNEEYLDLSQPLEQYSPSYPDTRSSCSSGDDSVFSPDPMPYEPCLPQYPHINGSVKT
Platelet-derived growth factor receptor alpha (Homo sapiens), sequence (P16234 whole entry): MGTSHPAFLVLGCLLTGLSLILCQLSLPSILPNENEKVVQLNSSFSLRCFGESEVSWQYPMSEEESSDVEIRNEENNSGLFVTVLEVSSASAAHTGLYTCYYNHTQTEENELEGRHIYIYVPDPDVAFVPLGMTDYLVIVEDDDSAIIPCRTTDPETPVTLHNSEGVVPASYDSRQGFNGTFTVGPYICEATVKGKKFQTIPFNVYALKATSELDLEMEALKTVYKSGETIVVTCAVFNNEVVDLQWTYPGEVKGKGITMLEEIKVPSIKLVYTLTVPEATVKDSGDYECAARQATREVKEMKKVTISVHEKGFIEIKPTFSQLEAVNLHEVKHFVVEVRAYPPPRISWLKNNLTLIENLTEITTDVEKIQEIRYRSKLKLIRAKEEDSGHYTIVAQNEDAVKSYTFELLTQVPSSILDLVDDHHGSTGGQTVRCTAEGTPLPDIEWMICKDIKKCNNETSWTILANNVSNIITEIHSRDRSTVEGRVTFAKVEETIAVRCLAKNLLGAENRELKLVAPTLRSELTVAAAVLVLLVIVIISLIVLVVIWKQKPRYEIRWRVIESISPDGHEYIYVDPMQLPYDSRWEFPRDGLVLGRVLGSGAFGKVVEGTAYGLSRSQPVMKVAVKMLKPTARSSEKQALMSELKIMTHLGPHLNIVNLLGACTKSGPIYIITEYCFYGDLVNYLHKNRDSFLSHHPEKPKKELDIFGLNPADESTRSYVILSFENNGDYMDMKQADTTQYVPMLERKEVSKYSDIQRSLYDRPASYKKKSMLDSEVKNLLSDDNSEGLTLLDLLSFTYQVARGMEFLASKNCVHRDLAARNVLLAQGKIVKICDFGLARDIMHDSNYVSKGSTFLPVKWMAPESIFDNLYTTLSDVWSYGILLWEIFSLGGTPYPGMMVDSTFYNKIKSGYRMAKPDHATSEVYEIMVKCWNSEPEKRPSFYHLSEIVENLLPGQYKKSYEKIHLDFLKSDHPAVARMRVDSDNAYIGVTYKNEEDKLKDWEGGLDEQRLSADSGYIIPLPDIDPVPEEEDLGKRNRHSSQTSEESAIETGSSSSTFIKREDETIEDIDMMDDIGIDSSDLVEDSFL
MAP/microtubule affinity-regulating kinase 3 (Homo sapiens), sequence (P27448 whole entry, looked up): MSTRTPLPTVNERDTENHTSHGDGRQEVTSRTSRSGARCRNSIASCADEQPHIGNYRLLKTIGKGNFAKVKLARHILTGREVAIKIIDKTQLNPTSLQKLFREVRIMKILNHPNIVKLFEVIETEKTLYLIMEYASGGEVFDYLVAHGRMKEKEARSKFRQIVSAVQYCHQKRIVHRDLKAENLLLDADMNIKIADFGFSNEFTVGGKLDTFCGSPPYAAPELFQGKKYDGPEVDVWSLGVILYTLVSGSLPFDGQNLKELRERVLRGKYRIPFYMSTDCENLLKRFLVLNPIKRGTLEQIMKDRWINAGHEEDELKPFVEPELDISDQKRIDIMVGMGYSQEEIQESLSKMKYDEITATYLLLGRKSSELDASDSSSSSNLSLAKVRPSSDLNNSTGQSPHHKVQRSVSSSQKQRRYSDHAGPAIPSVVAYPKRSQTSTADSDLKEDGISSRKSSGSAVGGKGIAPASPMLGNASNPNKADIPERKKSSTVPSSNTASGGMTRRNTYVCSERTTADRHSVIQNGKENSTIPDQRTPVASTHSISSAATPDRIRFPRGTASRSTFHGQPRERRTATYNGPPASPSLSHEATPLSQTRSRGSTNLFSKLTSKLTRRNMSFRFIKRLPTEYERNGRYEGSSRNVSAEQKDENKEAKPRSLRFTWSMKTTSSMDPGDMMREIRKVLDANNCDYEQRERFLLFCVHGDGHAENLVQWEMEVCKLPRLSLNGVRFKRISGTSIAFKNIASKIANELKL
MAP kinase-activated protein kinase 2 (Homo sapiens), sequence (P49137 whole entry, looked up): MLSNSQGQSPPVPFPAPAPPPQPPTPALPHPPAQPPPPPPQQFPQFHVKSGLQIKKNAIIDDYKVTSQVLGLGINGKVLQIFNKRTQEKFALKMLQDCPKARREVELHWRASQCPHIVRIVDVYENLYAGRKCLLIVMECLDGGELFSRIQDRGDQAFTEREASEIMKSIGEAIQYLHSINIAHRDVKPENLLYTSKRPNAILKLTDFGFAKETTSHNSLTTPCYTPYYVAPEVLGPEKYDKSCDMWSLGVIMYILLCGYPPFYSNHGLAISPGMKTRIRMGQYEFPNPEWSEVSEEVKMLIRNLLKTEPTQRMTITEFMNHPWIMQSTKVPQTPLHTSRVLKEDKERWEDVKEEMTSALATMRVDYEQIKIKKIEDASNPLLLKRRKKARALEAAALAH
Proto-oncogene tyrosine-protein kinase Src (Homo sapiens), sequence (P12931 2-536 limits assumed): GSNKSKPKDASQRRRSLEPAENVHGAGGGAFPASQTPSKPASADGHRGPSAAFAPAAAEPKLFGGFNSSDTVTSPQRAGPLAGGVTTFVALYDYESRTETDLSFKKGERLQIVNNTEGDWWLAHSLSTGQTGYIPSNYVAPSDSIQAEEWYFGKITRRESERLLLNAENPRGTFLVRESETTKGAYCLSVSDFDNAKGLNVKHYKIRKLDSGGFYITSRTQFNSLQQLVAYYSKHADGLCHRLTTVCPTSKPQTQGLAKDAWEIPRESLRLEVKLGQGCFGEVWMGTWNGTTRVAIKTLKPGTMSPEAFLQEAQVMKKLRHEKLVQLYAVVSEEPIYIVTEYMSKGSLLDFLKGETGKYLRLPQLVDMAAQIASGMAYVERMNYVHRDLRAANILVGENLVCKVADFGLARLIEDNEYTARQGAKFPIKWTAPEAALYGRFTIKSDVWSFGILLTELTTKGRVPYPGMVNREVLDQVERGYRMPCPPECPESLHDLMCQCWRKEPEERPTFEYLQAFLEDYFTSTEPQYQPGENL
Serine/threonine-protein kinase B-raf (Homo sapiens), sequence (P15056 whole entry): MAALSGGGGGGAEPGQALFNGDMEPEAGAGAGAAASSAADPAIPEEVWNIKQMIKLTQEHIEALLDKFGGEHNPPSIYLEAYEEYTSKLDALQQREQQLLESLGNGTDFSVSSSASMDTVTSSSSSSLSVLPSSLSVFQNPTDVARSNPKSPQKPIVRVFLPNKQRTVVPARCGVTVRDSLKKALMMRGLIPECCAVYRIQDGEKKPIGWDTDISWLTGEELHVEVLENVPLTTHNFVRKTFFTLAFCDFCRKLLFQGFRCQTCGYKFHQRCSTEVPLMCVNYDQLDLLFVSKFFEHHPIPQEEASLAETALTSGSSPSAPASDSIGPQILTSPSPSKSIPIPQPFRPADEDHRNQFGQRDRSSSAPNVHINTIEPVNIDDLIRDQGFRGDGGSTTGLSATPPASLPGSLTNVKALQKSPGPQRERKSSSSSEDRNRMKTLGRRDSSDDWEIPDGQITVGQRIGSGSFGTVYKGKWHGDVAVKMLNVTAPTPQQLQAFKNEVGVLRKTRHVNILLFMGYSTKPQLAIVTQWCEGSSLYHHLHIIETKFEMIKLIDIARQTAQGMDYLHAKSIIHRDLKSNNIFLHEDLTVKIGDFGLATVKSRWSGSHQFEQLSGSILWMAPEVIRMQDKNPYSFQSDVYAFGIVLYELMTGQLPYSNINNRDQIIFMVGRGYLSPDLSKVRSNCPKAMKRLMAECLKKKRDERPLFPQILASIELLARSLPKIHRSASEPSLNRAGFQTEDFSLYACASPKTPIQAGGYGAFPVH
Cyclin-dependent kinase 3 (Homo sapiens), sequence (Q00526 whole entry, looked up): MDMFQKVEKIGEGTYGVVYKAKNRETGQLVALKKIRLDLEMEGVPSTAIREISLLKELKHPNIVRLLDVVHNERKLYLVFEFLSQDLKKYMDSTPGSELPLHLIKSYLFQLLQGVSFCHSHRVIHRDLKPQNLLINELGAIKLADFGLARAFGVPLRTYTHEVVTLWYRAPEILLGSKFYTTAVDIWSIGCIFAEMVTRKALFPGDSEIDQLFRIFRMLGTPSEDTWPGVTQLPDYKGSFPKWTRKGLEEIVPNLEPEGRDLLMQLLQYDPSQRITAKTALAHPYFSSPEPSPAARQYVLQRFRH

- Activity [1]: 72%
- Activity [2]: 4.2%
- Activity [3]: 100%
- Activity [4]: 100%
- Activity [5]: 5.6%
- Activity [6]: 27%
- Activity [7]: 7%
- Activity [8]: 87%
SMILES: CO[C@@H]1[C@H](N(C)C(=O)CCC(=O)NCCC(=O)NCCC(=O)NCCC(N)=O)C[C@H]2O[C@]1(C)n1c3ccccc3c3c4c(c5c6ccccc6n2c5c31)C(=O)NC4

- Activity [9]: 100%
- Activity [10]: 100%
- Activity [11]: 100%
- Activity [12]: 26%
- Activity [13]: 66%
SMILES: CO[C@@H]1[C@H](N(C)C(=O)CCC(=O)NCCC(=O)NCCC(=O)NCCC(=O)NCCC(=O)NCCC(=O)NCCC(=O)NCCC(=O)N[C@H]2CSSC[C@@H](C(=O)NCC(N)=O)NC(=O)CNC(=O)[C@H](Cc3ccccc3)NC(=O)[C@H](C(C)C)NC(=O)[C@H](CCCNC(=N)N)NC(=O)[C@H](Cc3ccccc3)NC(=O)[C@H](C(C)C)NC2=O)C[C@H]2O[C@]1(C)n1c3ccccc3c3c4c(c5c6ccccc6n2c5c31)C(=O)NC4 ({Staurosporine-Suc-βAla-βAla-βAla-βAla-βAla-βAla-βAla}-CVFRVFGCG-NH2; disulfide 1-8)

- Activity [14]: 61%
- Activity [15]: 63%
- Activity [16]: 100%
SMILES: CO[C@@H]1[C@H](N(C)C(=O)CCC(=O)NCCC(=O)NCCC(=O)NCCC(=O)NCCC(=O)NCCC(=O)NCCC(=O)NCCC(=O)N[C@H]2CNC(=O)C[C@@H](C(N)=O)NC(=O)CNC(=O)[C@H](Cc3ccccc3)NC(=O)[C@H](C(C)C)NC(=O)[C@H](CCCNC(=N)N)NC(=O)[C@H](Cc3ccccc3)NC(=O)[C@H](C(C)C)NC2=O)C[C@H]2O[C@]1(C)n1c3ccccc3c3c4c(c5c6ccccc6n2c5c31)C(=O)NC4 ({Staurosporine-Suc-βAla-βAla-βAla-βAla-βAla-βAla-βAla}-[Dap]VFRVFGD-NH2; lactam 1-8)
